1 molecule from paper PMC12828150 (Acta Pharmaceutica Sinica. B, 2025) can be followed below.

One experiment relates to HeLa. The experiment can be described thus: Antiproliferative activity, HeLa cells. It counts as cell-based. Particulars: read-out: HeLa IC50. The essentials: (§1)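 Cells seeded at 1000 per well in RPMI-1640 with 10% FBS and left 24 h before adding diluted test compound. After 96 h exposure, viability was read by CellTiter-Glo luminescence. Readings were normalised as % of untreated cells and IC50 derived. n = 3, values averaged.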

The test system of another experiment is HepG2. The experiment can be described thus: Antiproliferative activity, HepG2 cells. The settings on record: read-out: HepG2 IC50. It counts as cell-based. The essentials:
as §1

A word on the IC50: it is the point on the concentration scale where inhibition reaches its midpoint. For `CN1CCC(NC2CCc3[nH]c4c(C(N)=O)ccc(-c5ccccc5Cl)c4c3C2)CC1` (centres unmarked) [WJ0909], the 50% inhibitory concentration (IC50) in the experiment on HeLa was 17 nM; in the experiment with HepG2, 24 nM.
